# Source: PubChem BioAssay (The Scripps Research Institute Molecular Screening Center)
# M4 antag: antagonists of human muscarinic M4 receptor (CHRM4); CHO-hM4 cells, ACh EC80, Fluo-8 calcium fluorescence; actives 0.73% (n = 360,000); AID 624125; inhibition, % at 3 µM; P08173;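 active means inhibition above its plate's cutoff, the mean inhibition of sample wells plus 3 SD, cut at about 27% in these data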;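 further: 0% = acetylcholine EC80 with DMSO and 100% = DMSO without agonist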
# Target sequence (P08173 whole entry, looked up): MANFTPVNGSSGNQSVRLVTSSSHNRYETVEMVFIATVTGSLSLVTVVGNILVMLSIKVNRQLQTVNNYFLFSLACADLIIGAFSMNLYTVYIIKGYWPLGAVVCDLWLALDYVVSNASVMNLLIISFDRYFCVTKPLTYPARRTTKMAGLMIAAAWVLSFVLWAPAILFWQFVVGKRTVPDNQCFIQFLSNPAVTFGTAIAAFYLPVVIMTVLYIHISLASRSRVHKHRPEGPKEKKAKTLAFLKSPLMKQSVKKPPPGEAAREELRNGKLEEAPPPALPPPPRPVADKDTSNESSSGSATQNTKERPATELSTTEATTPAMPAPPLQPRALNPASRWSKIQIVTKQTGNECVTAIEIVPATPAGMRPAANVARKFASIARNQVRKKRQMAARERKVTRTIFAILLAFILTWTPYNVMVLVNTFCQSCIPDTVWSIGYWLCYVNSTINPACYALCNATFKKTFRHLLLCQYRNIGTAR
# CHRM5 agonist: agonists of human muscarinic M5 receptor (CHRM5); CHO-K1 hM5 cells, Fluo-8 calcium fluorescence; 0% DMSO wells, 100% maximal acetylcholine response; P08912; activation, % at 3 µM; actives 0.19% (n = 360,000);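 active means activation above the run's mean over test compounds plus 3 SD, cut at about 23% in these data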;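 further: signal is peak over basal fluorescence ratio across the kinetic read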
# M5 PAM: CHRM5 positive allosteric modulation; actives 0.3% (n = 360,000); activation, % at 3 µM; CHO-K1 hM5, Fluo-8 calcium, ACh EC20 PAM; 0% = ACh EC20, 100% = ACh EC100;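 active means activation above the run cutoff, the mean activation of all test compounds plus 3 SD, cut at about 18% in these data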
#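 Assay system: CHO-K1 hM5 cells. Also added: acetylcholine at EC20 concentration, added after compound. Dosing: 3 µM, single dose. Times: compound preincubation 140 s before EC20 acetylcholine addition. Signal: Fluo-8 calcium fluorescence. Measure: % activation relative to EC20 and EC100 ACh responses. Repeats: singlicate, one well per test compound.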
# M4 PAM: positive allosteric modulators of human muscarinic M4 receptor | P08173 | CHO-K1 hM4/Gqi5, Fluo-8 calcium fluorescence, ACh EC20; 0% = ACh EC20, 100% = maximal ACh | activation, % at 3 µM | actives 0.4% (n = 360,000) | AID 624126;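 active means activation above its plate's cutoff, the mean activation of sample wells plus 3 SD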
# M4 ag: CHRM4 agonism in calcium assay; AID 624127; P08173; actives 0.14% (n = 360,000); activation, % at 3 µM; CHO-K1 hM4/Gqi5, Fluo-8 calcium fluorescence; vehicle 0%, full acetylcholine response 100%;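 active means activation above the run mean over all test wells plus 3 SD, cut at about 32% in these data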;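 further: peak over basal fluorescence ratio per well then scaled between controls; 0% = DMSO wells and 100% = acetylcholine at EC100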
# CHRM5 antagonist: CHRM5 antagonism in calcium assay | P08912 | CHO-hM5 cells, Fluo-8 calcium fluorescence, ACh EC80 | inhibition, % at 3 µM | actives 0.59% (n = 360,000);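 active means inhibition above a per-plate cutoff, the mean of that plate's test compounds plus 3 SD, cut at about 27% in these data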;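 further: 0% = acetylcholine EC80 with DMSO and 100% = DMSO without agonist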
# Active calls of the source: *. The list is not random: actives were taken first. Their share in the collection is about 1.9%.
SMILES,M4 antag,CHRM5 agonist,M5 PAM,M4 PAM,M4 ag,CHRM5 antagonist
CCCS(=O)(=O)c1nc(S(=O)(=O)c2ccc(C)cc2)c(N2CCC3(CC2)OCCO3)s1,10.1,-3.4,-6.5,-8.7,2.2,18.5
CCn1c(Cl)c(C=O)s/c1=N\S(=O)(=O)c1ccccc1,73.8*,-9.5,-17.7,-35.1,2.2,32.7*
CCOC(=O)Cc1csc(N/N=C\c2cccc(Br)c2)n1,-13.7,-3.5,-5.3,8.1,1.4,-0.1
COC(=O)Cc1ccc(OC2(C)CCN(Cc3csc4ccccc34)C2)cc1 (centres undefined),54.2*,-2.1,-19.0,-13.3,1.1,6.7
O=C(Nc1cccc([N+](=O)[O-])c1)Nc1ccc2c(c1)CCC2,0.5,5.5,-14.3,-5.0,18.1,35.1*
CCCC(=O)N1CCN(c2ccc(NC(=O)c3cc4ccccc4o3)cc2Cl)CC1,37.8*,2.9,-20.5,-20.7,18.8,21.2
COCC1CCCN(Cc2nc(C(c3ccccc3)c3ccccc3)no2)C1 (centres undefined),-11.4,-8.7,0.8,-4.1,-1.4,1.0
COc1ccc(S(=O)(=O)NNC(=O)Nc2ccc(C)cc2C)c(OC)c1,3.5,-1.7,4.2,0.2,0.9,0.8
Cn1cc(-c2ccccc2C(=O)O)c(=O)c2cc(Cl)ccc21,-2.9,-1.4,2.1,-2.7,1.1,2.3
CC[C@@]12C(=O)N(c3cccc(Cl)c3)C(=O)N1[C@H](c1ccc(Br)cc1)[C@@H]1C(=O)N(C(C)(C)C)C(=O)[C@@H]12,-9.5,-0.7,3.8,27.6*,3.3,2.9
NCCCCCc1cn(CC(=O)NCCCCCCCCCCC(=O)N2CCNCC2)nn1,-12.1,-4.4,3.6,22.8*,1.1,-4.4
O=C(Nc1nncs1)c1cc(S(=O)(=O)N2CCOCC2)ccc1Cl,-16.1,-1.5,2.2,3.5,1.2,3.4
Nc1ccc2c3c(cccc13)C(=O)N(c1ccccc1)C2=O,30.6*,44.7*,-20.0,-27.8,70.5*,23.4
COCOCCn1cc(CN2CCS(=O)(=O)N(Cc3ccc(-c4ccc(OC)cc4)cc3)C(C(C)C)C2=O)nn1 (centres undefined),-12.8,-0.8,-1.1,-0.5,5.9,3.4
CO[C@H]1CN(C)C(=O)c2cc(NC(=O)c3ccccc3)ccc2OC[C@H](C)NC[C@@H]1C,2.9,0.2,3.3,-2.5,0.5,-4.2
Nc1ncnc(Nc2ccc(F)c(Cl)c2)n1,0.5,0.0,12.4,11.7*,0.6,-2.3
Cn1cc(C(=O)N2CCN(c3ccccn3)CC2)c(=O)c2cc(S(=O)(=O)N3CCOCC3)ccc21,-7.4,-1.8,20.1*,7.9,1.3,-3.9
CC(O)(c1cccc(F)c1)c1nc(-c2cccc(C#N)c2)cs1 (centres undefined),-11.3,-1.0,-6.8,2.5,1.9,6.9
Cc1cc(-c2ccccc2)[nH]c(=O)c1S(=O)(=O)c1ccc(Cl)cc1,5.3,2.4,-2.5,6.0,0.3,4.0
Cc1cc(-c2ccccc2)[nH]c(=O)c1S(=O)(=O)c1ccccc1,-2.8,-4.0,21.1*,1.6,2.7,4.0
COc1ccccc1OCCNC(=O)c1ccc(C(C)(C)C)cc1,6.8,-2.8,20.4*,0.1,2.9,-8.2
CN1CCN(C2=Cc3cc(Cl)ccc3Sc3cc(F)ccc32)CC1,49.5*,-9.9,-28.8,-15.1,8.8,44.5*
CCc1ccc(Nc2n[n+](-c3ccccc3)c(-c3c(Cl)cccc3Cl)s2)cc1,24.1,48.9*,-25.5,-19.1,43.2*,69.6*
COc1cccc2c1C(=O)c1c(O)c3c(c(O)c1C2=O)CC(O)(C(C)=O)CC3OC1CC(N(C)C)C(O)C(C)O1 (centres undefined),13.9,19.1,-1.2,-1.6,7.2,7.5
Nc1ncc(Br)cc1S(=O)(=O)N1CCCCCC1,-2.1,-8.0,-14.9,-2.1,0.9,29.2*
SMILES,M4 antag,CHRM5 agonist,M5 PAM,M4 PAM,M4 ag,CHRM5 antagonist
Fc1ccccc1CN1CCCCCCC1,-1.9,-4.2,2.4,0.6,-0.2,-5.7
CCOC(=O)C1C(=O)C=C(c2ccc(C)cc2)CC1c1ccccc1 (centres undefined),-3.4,-5.8,-9.0,-5.0,1.0,0.9
COc1ccc(/C=C/CN2CCCC(CCC(=O)NCc3ccc(F)c(F)c3)C2)cc1 (centres undefined),71.2*,-9.8,-11.9,-22.1,1.7,7.2
O=C1c2ccccc2NC(c2ccccc2O)N1c1ccc(F)cc1 (centres undefined),-3.9,-5.6,-6.2,-3.9,0.6,4.0
CCOC(=O)c1coc(C(=O)OCC)c1C(=O)OCC,-8.0,-1.8,-7.2,1.7,1.2,23.6
COc1cccc(Nc2nc(C(N)Cc3ccc(F)cc3)cs2)n1 (centres undefined),13.8,11.1,4.4,6.2,35.1*,1.7
CCC(C)NC(=O)C1CCN(S(=O)(=O)c2cc([N+](=O)[O-])ccc2Cl)CC1 (centres undefined),-7.6,-0.1,-6.8,-6.8,2.5,9.5
Cn1cc(CNC(=O)c2cc(COc3ccc4c(c3)CCCC4)on2)cn1,2.9,-4.5,-2.0,2.8,7.9,4.3
COC(=O)[C@]12CCCCC=C1N(CCc1ccc(OC)c(OC)c1)C(=O)[C@H](CC(=O)N1CCC(c3ccccc3)CC1)C2,-1.5,1.4,-18.0,-8.5,25.5,27.8*
O=C(CCc1ccccc1)N[C@@H]1c2ccccc2CC[C@H]1OCc1ccccc1,-3.2,-2.0,-5.4,-5.5,3.6,0.0
CC(C(=O)Nc1nc2ccccc2s1)n1cc([N+](=O)[O-])cn1 (centres undefined),-2.0,13.8,3.8,6.1,15.4,4.0
CCCCN(C)CCNC(=O)CCn1nc(-c2ccc(Cl)cc2)ccc1=O,6.4,-6.1,1.4,-0.9,-0.8,5.8
COc1ccc(NC(=O)Nc2ccc([N+](=O)[O-])cc2)cn1,0.3,7.9,-13.1,-8.8,22.4,34.0*
CCC1CCCCN1CCCNC(=O)CSc1nc2nc(C)c(Cc3ccccc3Cl)c(C)n2n1 (centres undefined),31.4*,-10.8,-10.3,-10.3,0.7,15.1
CCOc1cc(/C=C2\SC(=S)N(Nc3ccccc3)C2=O)ccc1O,25.4,20.4,-7.8,-16.9,21.5,21.5
